Assay outcomes as filed in PubChem.
KCNK3 inh: human KCNK3 channel inhibition, primary screen | O14649 | CHO-KCNK3 thallium flux, FluxOR fluorescence; hits give low values | B-score at 10 µM | 0.84% of 340,000 active | AID 602410;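 active = B-score under library mean minus 4 SD, starting fluorescence ratio at most library mean plus 5 SD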;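 also: more negative B-score means stronger inhibition of thallium flux through KCNK3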
KCNQ1 inh: blocks the human KCNQ1 potassium channel | CHO-K1 KCNQ1, FluxOR thallium flux fluorescence; hits give high values | B-score at 10 µM | 1.3% of 310,000 active;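 active = compounds whose thallium flux B-score, printed positive for inhibition, exceeds three library SD while starting fluorescence stays within three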;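 also: channel opened by potassium depolarization with thallium stimulus after 20 min compound exposure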
KCNQ1 act: potentiates or activates the human KCNQ1 potassium channel; P51787; 0.35% of 310,000 active; B-score at 10 µM; CHO-K1 KCNQ1, thallium flux FluxOR fluorescence; hits give high values;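 active = fluorescence ratio B-score, a plate-corrected score, at least three library SD, with initial intensity B-score within 5 SD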
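Assay system: stable KCNQ1 CHO-K1 line; medium: assay buffer, equal DMSO in all wells; timing: 90 min dye loading and 20 min compound exposure, both at room temperature; technique: kinetic FluxOR thallium fluorescence, 10-s 1-Hz baseline, 110-s post-stimulus read; read-out basis: B score of baseline-normalized fluorescence ratio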
KCNK9 inh: inhibitors of human KCNK9 two-pore domain potassium channel; Q9NPC2; HEK293 KCNK9, FluxOR thallium flux fluorescence; hits give low values; B-score at 10 µM; 1.2% of 310,000 active; AID 488922;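 active = ratio B-score over 3 SD below the library mean, with starting fluorescence within 5 SD of its mean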;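 also: negative B-score means less thallium flux so channel inhibition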
Kir21 block: Kir2.1 (mouse) channel inhibition. P35561. HEK293-Kir2.1, FluxOR thallium flux fluorescence; hits give low values. B-score at 10 µM. 0.85% of 310,000 active. AID 1672;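 active = fluorescence ratio B-score at or below minus 3 SD of library scores, with starting-brightness B-score within 2 SD, cut at about -4.2 in these data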;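 also: channel flux triggered by added potassium and thallium sulfate stimulus; B-score of peak minus minimum fluorescence over baseline after thallium stimulus; more negative B-score means stronger Kir2.1 block with less thallium influx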
Target sequence (P35561 whole entry, looked up): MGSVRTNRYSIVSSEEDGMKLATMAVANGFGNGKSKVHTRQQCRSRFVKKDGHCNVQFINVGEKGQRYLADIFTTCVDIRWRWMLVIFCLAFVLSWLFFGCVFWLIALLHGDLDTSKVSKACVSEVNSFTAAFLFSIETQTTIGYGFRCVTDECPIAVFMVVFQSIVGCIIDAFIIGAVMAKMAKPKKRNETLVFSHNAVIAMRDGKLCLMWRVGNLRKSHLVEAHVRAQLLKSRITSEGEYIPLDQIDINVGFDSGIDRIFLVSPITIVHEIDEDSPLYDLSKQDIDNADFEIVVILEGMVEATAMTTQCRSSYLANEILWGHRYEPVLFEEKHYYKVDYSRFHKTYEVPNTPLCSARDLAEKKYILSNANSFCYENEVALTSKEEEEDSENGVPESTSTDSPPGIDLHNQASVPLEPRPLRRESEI
hERG protect: shields human hERG channel from block by proarrhythmic agents; AID 1511; CHO-hERG, FluxOR thallium flux, dofetilide IC70 present; activation (rescue from dofetilide block), less the hit threshold, % at 10 µM; 0.51% of 310,000 active;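 active = activation above the mean of controls blocked by dofetilide plus 5 SD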;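 also: thallium influx through hERG after potassium depolarization seen as dye fluorescence rise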
KCNK9 block conf: human KCNK9 inhibitor confirmation; 43% of 4,900 active; shares compounds with KCNK9 inh; AID 492992; HEK293 KCNK9 cells, FluxOR thallium flux fluorescence; inhibition, % at 10 µM;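 active = thallium signal inhibited by more than 5 SD of the compound-free buffer control wells, on both duplicate plates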;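 also: 0% = assay buffer control wells without compound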
Kir21 sel: tests whether KCNK9 modulators also affect mouse Kir2.1; shares compounds with KCNK9 inh; 4% of 4,900 active; Kir2.1 cells, FluxOR thallium flux fluorescence; inhibition, % at 10 µM; AID 492993;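 active = thallium signal drop more than 5 SD beyond the mean of the no-compound control wells, seen in both duplicate plates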;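 also: signal is fluorescence rise after thallium addition divided by baseline fluorescence; plate controls were assay buffer only for no effect and full block by chlorpromazine control for full effect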
KCNK9 uninduced: second check of KCNK9 modulator effects in non-induced HEK293 cells; shares compounds with KCNK9 inh; FluxOR thallium flux; inhibition, % at 10 µM; 40% of 4,900 active; AID 492997;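 active = thallium signal drop beyond 5 SD of the untreated control mean, on both duplicate plates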;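 also: plate controls were buffer only IC0 wells for no effect and SID17386958 at its maximal inhibitory level for full effect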
Starred values were filed as active, the others as inactive; i = inactive; / = no result shown. Shown are actives, neighbours in structure and some others; about 3.7% of the full set was active somewhere.

SMILES | KCNK3 inh | KCNQ1 inh | KCNQ1 act | KCNK9 inh | Kir21 block | hERG protect | KCNK9 block conf | Kir21 sel | KCNK9 uninduced
CN(C(=O)c1ccc2c(Cl)c3c(nc2c1)CCC3)c1ccccc1 | i | i | i | i | -0.09 | -13 | / | / | /
Cn1c2ccccc2c(=O)c2c(=O)n(-c3ccc(F)cc3)c(-c3cccs3)nc21 | i | i | i | i | -1.2 | -2 | / | / | /
CC1CCc2c(sc(NS(=O)(=O)c3ccccc3)c2C(=O)OC(C)C)C1 (stereo unspecified) | i | i | 26* | i | 2.5 | 4 | i | i | i
Cc1ccc(SCc2c(C#N)c3ccccc3n2C)cc1 | -9.9* | i | i | -12* | -6.6* | -4 | 57%* | i | 46%*
COc1ccccc1C/C(N)=N/OC(=O)COc1cccc(C)c1 | i | i | i | i | 1.9 | -9 | i | i | i
COc1ccccc1C(=O)Nc1cccc(SC)c1 | i | i | i | i | 1 | -17 | / | / | /
Cc1ccccc1OCC(O)CN1CCN(CCN2C(=O)c3cccc4cccc(c34)C2=O)CC1 (stereo unspecified) | i | i | i | i | 0.09 | -10 | i | i | i
COc1cc(SC#N)ccc1N=Cc1c(C)[nH]n(-c2ccc(C)c(C)c2)c1=O | i | i | i | i | 0.89 | -4 | i | i | i
CCOC(OCC)c1nc(N)[nH]c(=O)c1CCCCc1ccccc1 | i | / | / | / | / | / | / | / | /
O=C(CSc1nc2ccccc2n1Cc1ccccc1)N/N=C/c1ccccc1C(=O)O | i | i | i | i | -0.19 | -7 | / | / | /
Cc1cc2ncn(C(=O)c3c(-c4ccccc4Cl)noc3C)c2cc1C | i | i | i | i | -0.75 | -10 | / | / | /
CCCCn1c(-c2csc(CCC)c2)n[nH]c1=S | i | i | i | i | 1.3 | 0 | i | i | i
CC1CN(S(=O)(=O)c2cccc(C(=O)N(CCc3ccccc3)Cc3ccccc3)c2)CC(C)O1 (stereo unspecified) | i | i | i | i | 0.79 | -8 | i | i | i
Brc1ccc(C2=Nn3cnnc3SC2)cc1 | i | i | i | i | -0.05 | -7 | / | / | /
Nc1c(C(=O)Nc2cccc(C(=O)O)c2)sc2nc3c(cc12)CCCC3 | i | i | i | i | -2.5 | -3 | / | / | /
CCc1ccc(NC(=S)N(CCN2CCCCC2)Cc2ccco2)cc1 | i | i | i | -8.8* | -0.31 | -12 | 41%* | i | 40%*
CCOC(=O)CN1C(=O)CC(c2ccccc2)C1=O (stereo unspecified) | i | i | i | i | -0.09 | -7 | / | / | /
COc1ccc(C)cc1S(=O)(=O)N1CCCC(C(=O)N2CCN(c3ccccc3)CC2)C1 (stereo unspecified) | i | i | i | i | -0.84 | -14 | / | / | /
C/C=C(\C)C(=O)OC1c2c(ccc3ccc(=O)oc23)OC(C)(C)C1OC(C)=O (stereo unspecified) | i | i | i | i | -1.2 | -10 | / | / | /
O=C(NCc1ccc2c(c1)OCO2)C1CCC(=O)N1C1CCCC1 (stereo unspecified) | i | i | i | i | 1.3 | -8 | / | / | /
CC(=O)c1cccc(OCc2cc(C(=O)NCCC3=CCCCC3)no2)c1 | i | i | i | i | -0.19 | -8 | / | / | /
O=C(N/N=C/c1ccncc1)c1ccccc1[N+](=O)[O-] | i | i | i | i | 2.9 | -3 | / | / | /
COc1ccc(C)cc1NC(=O)c1ccc2c(c1)OCO2 | i | i | i | i | -0.1 | -3 | / | / | /
Cc1c(Cl)cccc1NC(=O)COC(=O)c1c2c(nc3ccccc13)CCN(Cc1ccccc1)C2 | i | i | i | -12* | 2.1 | -9 | 60%* | i | 32%*
Cc1cc(C)nc(NCCCc2ccccc2)n1 | i | i | i | i | -0.4 | -3 | / | / | /
SMILES | KCNK3 inh | KCNQ1 inh | KCNQ1 act | KCNK9 inh | Kir21 block | hERG protect | KCNK9 block conf | Kir21 sel | KCNK9 uninduced
CCCn1c(C)cc(C(=O)CSc2nc3ccccc3c(=O)n2Cc2ccco2)c1C | i | i | i | i | -0.14 | -2 | i | i | i
COc1ccc(C2=NS(=O)(=O)N(C)C(C(=O)Nc3ccc4c(c3)OCO4)=C2)cc1 | i | / | / | / | / | / | / | / | /
CCOC(=O)C1=C(Nc2ccc(Cl)cc2)OCC1=O | i | i | i | i | -0.38 | -6 | / | / | /
O=C1/C(=C/c2cccs2)Cc2ccccc21 | i | i | i | i | 1.1 | -10 | / | / | /
COc1ccccc1C1=NC(c2ccc(F)cc2)N=C1C (stereo unspecified) | i | i | i | i | 1.1 | -10 | i | i | i
CSC1=NSC2=NC(=O)/C(=C\c3ccc(OC(=O)c4ccco4)cc3)C(=N)N12 | i | i | i | i | -0.62 | -12 | / | / | /
Cc1ccc(C)c(Cn2nnc3c(=O)[nH]c(C4CCCN(C(=O)C5CCCCC5)C4)nc32)c1 (stereo unspecified) | i | i | i | -18* | 2.7 | -10 | 64%* | i | 25%*
COc1cccc(CCNC(=O)c2cc(COc3c(F)cccc3F)on2)c1 | i | i | i | i | 1.6 | -12 | i | i | i
CC(=O)N1CCCc2ccc(NS(=O)(=O)c3ccc(C)c(C)c3)cc21 | i | i | i | i | -1.7 | -11 | / | / | /
Cc1ccc(Cl)cc1N1CCN(C(=O)CN(c2ccccc2)S(=O)(=O)N(C)C)CC1 | i | i | i | -9* | 0.27 | -13 | 28%* | i | 34%*
CC(C)/C=C/CN1CCCC(N2CCN(c3cccc(Cl)c3)CC2)C1 (stereo unspecified) | i | i | i | i | -1.8 | -10 | i | i | i
CC(OC(=O)c1ccccc1NS(=O)(=O)c1cccc(C(F)(F)F)c1)C(=O)N(C)Cc1ccccc1 (stereo unspecified) | i | i | i | -13* | 1.5 | -9 | 64%* | i | 31%*
Cc1ccc(C2=NNC(c3ccc(Cl)cc3)=Nc3ccccc32)o1 | i | i | i | i | -1.2 | -5 | / | / | /
Cc1ccc(C23CC4CC(CC(CC(=O)N5CCOCC5)(C4)C2)C3)cc1 | i | i | i | i | -0.7 | -16 | i | i | i
